ChEMBL document CHEMBL3779828, “Discovery of the Aryl-phospho-indole IDX899, a Highly Potent Anti-HIV Non-nucleoside Reverse Transcriptase Inhibitor” (J Med Chem, 2016)
≈ marks a conversion by molar mass, not a printed value.

How the values were obtained:
[1] = tested on: Human immunodeficiency virus 1; assay: Antiviral activity against HIV1 harboring reverse transcriptase Y181C mutant infected in primary MT4 cells assessed as inhibition of virus-induced cytopathogenicity after 4 days by MTS assay; type: functional, organism-based; settings: Human immunodeficiency virus 1, MT4, 96 h
[2] = tested on: Human immunodeficiency virus 1; assay: Antiviral activity against HIV1 harboring reverse transcriptase K103N mutant infected in primary MT4 cells assessed as inhibition of virus-induced cytopathogenicity after 4 days by MTS assay; type: functional, organism-based; settings: Human immunodeficiency virus 1, MT4, 96 h
[3] = Antiviral activity against HIV1 BH10 harboring wild type reverse transcriptase infected in primary MT4 cells assessed as inhibition of virus-induced cytopathogenicity after 4 days by MTS assay; type: functional, cell-based, Human immunodeficiency virus type 1 BH10; settings: Human immunodeficiency virus 1, MT4, 96 h
[4] = tested on: Human immunodeficiency virus 1; assay: Antiviral activity against HIV1 harboring reverse transcriptase Y181C/K103N double mutant infected in primary MT4 cells assessed as inhibition of virus-induced cytopathogenicity after 4 days by MTS assay; type: functional, organism-based; settings: Human immunodeficiency virus 1, MT4, 96 h
[5] = Aqueous solubility of the compound at pH 7; type: physicochemical; settings: aqueous medium
[6] = Half life in fed beagle dog at 5 mg/kg, po by LC-MS/MS method; type: ADME, organism-based, Canis lupus familiaris; settings: in vivo
In short: (§1)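 Fed beagle dogs and fed male cynomolgus monkeys were dosed at 1 mg/kg IV or 5 mg/kg PO in 10% dimethylacetamide/10% ethanol/80% PEG400. Femoral-vein blood was drawn predose and at 0.083–24 h into lithium-heparin tubes. Plasma was stored at -70 °C and parent drug was measured by LC-MS/MS. Values are mean parameters (n=3 or 2).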

[7] = Cmax in fed cynomolgus monkey at 1 mg/kg, iv after 0.083 to 24 hrs by LC-MS/MS method; type: ADME, organism-based, Macaca fascicularis; design: dose 1 mg/kg, route intravenous; settings: in vivo; in short: as §1
[8] = Cmax in fed beagle dog at 5 mg/kg, po after 0.083 to 24 hrs by LC-MS/MS method; type: ADME, organism-based, Canis lupus familiaris; design: dose 5 mg/kg, route oral; settings: in vivo; in short: as §1
[9] = Half life in fed cynomolgus monkey at 5 mg/kg, po by LC-MS/MS method; type: ADME, organism-based, Macaca fascicularis; settings: in vivo; in short: as §1
[10] = Cmax in fasted Sprague-Dawley rat at 2 mg/kg, iv after 0.083 to 24 hrs by LC-MS/MS method; type: ADME, organism-based; design: dose 2 mg/kg, route intravenous; settings: in vivo
[11] = Half life in dog hepatocytes; type: ADME, cell-based, Canis lupus familiaris, Hepatocyte
In short: (§2)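 Metabolic stability was measured in hepatocytes as the half-life (min) of parent compound depletion. Values come from independent experiments using hepatocytes from 5 to 7 donors.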

[12] = tested on: Human immunodeficiency virus 1; assay: Potency index, ratio of EFV EC50 to compound EC50 for HIV1 harboring reverse transcriptase Y181C/K103N double mutant; type: functional
[13] = Half life in fed cynomolgus monkey at 1 mg/kg, iv by LC-MS/MS method; type: ADME, organism-based, Macaca fascicularis; settings: in vivo; in short: as §1
[14] = Half life in fasted Sprague-Dawley rat at 10 mg/kg, po by LC-MS/MS method; type: ADME, organism-based; settings: in vivo
In short: (§3)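 Fasted Sprague Dawley rats received 10 mg/kg orally in 10% dimethylacetamide/10% ethanol/80% PEG400. Plasma was stored at -70 °C until LC-MS/MS quantitation. Values are mean parameters (n=3 or 2).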

[15] = Half life in monkey hepatocytes; type: ADME, cell-based, Macaca mulatta, Hepatocyte; settings: rhesus monkey; in short: as §2
[16] = Cmax in fed beagle dog at 1 mg/kg, iv after 0.083 to 24 hrs by LC-MS/MS method; type: ADME, organism-based, Canis lupus familiaris; design: dose 1 mg/kg, route intravenous; settings: in vivo; in short: as §1
[17] = Cmax in fed cynomolgus monkey at 5 mg/kg, po after 0.083 to 24 hrs by LC-MS/MS method; type: ADME, organism-based, Macaca fascicularis; design: dose 5 mg/kg, route oral; settings: in vivo; in short: as §1
[18] = Half life in rat hepatocytes; type: ADME, cell-based, Hepatocyte; in short: as §2
[19] = tested on: Human immunodeficiency virus 1; assay: Potency index, ratio of EFV EC50 to compound EC50 for HIV1 harboring reverse transcriptase K103N mutant; type: functional
[20] = Clearance in fasted Sprague-Dawley rat at 2 mg/kg, iv after 0.083 to 24 hrs by LC-MS/MS method; type: ADME, organism-based; settings: in vivo
[21] = Cmax in fasted Sprague-Dawley rat at 10 mg/kg, po after 0.083 to 24 hrs by LC-MS/MS method; type: ADME, organism-based; design: dose 10 mg/kg, route oral; settings: in vivo; in short: as §3
[22] = Clearance in fed cynomolgus monkey at 1 mg/kg, iv after 0.083 to 24 hrs by LC-MS/MS method; type: ADME, organism-based, Macaca fascicularis; settings: in vivo; in short: as §1
[23] = Clearance in fed beagle dog at 1 mg/kg, iv after 0.083 to 24 hrs by LC-MS/MS method; type: ADME, organism-based, Canis lupus familiaris; settings: in vivo; in short: as §1
[24] = Oral bioavailability in fed beagle dog at 5 mg/kg after 0.083 to 24 hrs by LC-MS/MS method; type: ADME, organism-based, Canis lupus familiaris; settings: in vivo; in short: as §1
[25] = Half life in fasted Sprague-Dawley rat at 2 mg/kg, iv by LC-MS/MS method; type: ADME, organism-based; settings: in vivo
[26] = Half life in fed beagle dog at 1 mg/kg, iv by LC-MS/MS method; type: ADME, organism-based, Canis lupus familiaris; settings: in vivo; in short: as §1
[27] = Tmax in fed cynomolgus monkey at 5 mg/kg, po by LC-MS/MS method; type: ADME, organism-based, Macaca fascicularis; settings: in vivo; in short: as §1
[28] = Oral bioavailability in fed cynomolgus monkey at 5 mg/kg after 0.083 to 24 hrs by LC-MS/MS method; type: ADME, organism-based, Macaca fascicularis; settings: in vivo; in short: as §1
[29] = Selectivity ratio of EC50 for HIV1 harboring reverse transcriptase Y181C/K103N double mutant to EC50 for HIV1 BH10 harboring wild type reverse transcriptase; type: functional

Question: With COc1cc(C)cc(P(=O)(OC)c2c(C(N)=O)[nH]c3ccc(Cl)cc23)c1 (stereo unspecified) as the compound, how does the EC50 [1] read?
Answer: 9 nM

Question: What about the EC50 [2] of the same compound?
Answer: 23 nM

Question: What about the EC50 [3] of the same compound?
Answer: 0.4 nM

Question: And the EC50 [4]?
Answer: 663 nM

Question: Which EC50 [1] does the source give for O=C1Nc2ccc(Cl)cc2[C@@](C#CC2CC2)(C(F)(F)F)O1 [EFAVIRENZ] here?
Answer: 1.8 nM

Question: And the EC50 [2]?
Answer: 37 nM

Question: What about the EC50 [3] of the same compound?
Answer: 0.7 nM

Question: What about the solubility [5] of the same compound?
Answer: < 0.5 µM

Question: And the EC50 [4]?
Answer: 58 nM

Question: Which results are given for COP(=O)(c1cccc2ccccc12)c1c(C(N)=O)[nH]c2ccc(Cl)cc12 (stereo unspecified)?
Answer: EC50 [1]: 357 nM; EC50 [2]: 727 nM; EC50 [3]: 17.5 nM; EC50 [4]: > 1000 nM

Question: Which EC50 [1] does the source give for COP(=O)(c1c(C(N)=O)[nH]c2ccc(Cl)cc12)C1CCCCC1 (stereo unspecified) here?
Answer: 219 nM

Question: What about the EC50 [2] of the same compound?
Answer: 101 nM

Question: And the EC50 [3]?
Answer: 2.5 nM

Question: What about the EC50 [4] of the same compound?
Answer: > 1000 nM

Question: Which results are given for COP(=O)(c1cc(C)cc(F)c1)c1c(C(N)=O)[nH]c2ccc(Cl)cc12 (stereo unspecified)?
Answer: EC50 [1]: 3.4 nM; EC50 [2]: 0.5 nM; EC50 [3]: 0.2 nM; solubility [5]: 1.7 µM (≈ 0.647 µg/mL); EC50 [4]: 69 nM

Question: For COP(=O)(c1cc(C)cc(Cl)c1)c1c(C(N)=O)[nH]c2ccc(Cl)cc12 (stereo unspecified), which EC50 [1] is on record?
Answer: 5.6 nM

Question: And the EC50 [2]?
Answer: 18.8 nM

Question: And the EC50 [3]?
Answer: 1.1 nM

Question: And the EC50 [4]?
Answer: 114 nM

Question: For COP(=O)(c1cc(C)cc(/C=C/C#N)c1)c1c(C(N)=O)[nH]c2ccc(Cl)cc12 (single isomer, unassigned; form 1) [FOSDEVIRINE], which half-life [6] is on record?
Answer: 2.4 h

Question: And the Cmax [7]?
Answer: 1460 ng/mL

Question: What about the Cmax [8] of the same compound?
Answer: 18 ng/mL

Question: What about the half-life [9] of the same compound?
Answer: 3.1 h

Question: And the Cmax [10]?
Answer: 88 ng/mL

Question: What about the half-life [11] of the same compound?
Answer: 0.35 h

Question: And the “Ratio EC50” value [12]?
Answer: 4

Question: And the half-life [13]?
Answer: 2 h

Question: And the half-life [14]?
Answer: 5.9 h

Question: What about the half-life [15] of the same compound?
Answer: 0.867 h

Question: What about the Cmax [16] of the same compound?
Answer: 290 ng/mL

Question: What about the EC50 [1] of the same compound?
Answer: 1.3 nM

Question: What about the Cmax [17] of the same compound?
Answer: 945 ng/mL

Question: What about the half-life [18] of the same compound?
Answer: 0.283 h

Question: And the EC50 [2]?
Answer: 2.8 nM

Question: And the “Ratio EC50” value [19]?
Answer: 30

Question: What about the clearance [20] of the same compound?
Answer: 1.18 mL/min/kg

Question: And the EC50 [3]?
Answer: 1 nM

Question: And the Cmax [21]?
Answer: 25 ng/mL

Question: What about the clearance [22] of the same compound?
Answer: 5.5 mL/min/kg

Question: What about the clearance [23] of the same compound?
Answer: 30.5 mL/min/kg

Question: What about the bioavailability [24] of the same compound?
Answer: 4%

Question: What about the solubility [5] of the same compound?
Answer: 20 µM (≈ 8.28 µg/mL)

Question: And the half-life [25]?
Answer: 0.2 h

Question: And the EC50 [4]?
Answer: 11 nM

Question: And the half-life [26]?
Answer: 3.9 h

Question: And the Tmax [27]?
Answer: 3 h

Question: What about the bioavailability [28] of the same compound?
Answer: 42%

Question: What does the source list for COP(=O)(c1cc(C)cc(Br)c1)c1c(C(N)=O)[nH]c2ccc(Cl)cc12 (stereo unspecified)?
Answer: EC50 [1]: 6 nM; EC50 [2]: 25 nM; EC50 [3]: 3 nM; EC50 [4]: 368 nM

Question: With COP(=O)(c1cc(C)cc(OCC#N)c1)c1c(C(N)=O)[nH]c2ccc(Cl)cc12 (stereo unspecified) as the compound, how does the EC50 [1] read?
Answer: 8.7 nM

Question: And the EC50 [2]?
Answer: 1.8 nM

Question: What about the EC50 [3] of the same compound?
Answer: 0.08 nM

Question: And the Ratio EC50 [29]?
Answer: > 1000

Question: What about the EC50 [4] of the same compound?
Answer: 111 nM

Question: What does the source list for COP(=O)(c1cccs1)c1c(C(N)=O)[nH]c2ccc(Cl)cc12 (stereo unspecified)?
Answer: EC50 [1]: 3.4 nM; EC50 [2]: 8.6 nM; EC50 [3]: 0.3 nM; EC50 [4]: > 1000 nM

Question: What does the source list for COP(=O)(c1cc(Cl)cc(Cl)c1)c1c(C(N)=O)[nH]c2ccc(Cl)cc12 (stereo unspecified)?
Answer: EC50 [1]: 1.7 nM; EC50 [2]: 19.9 nM; EC50 [3]: 0.3 nM; EC50 [4]: 248 nM
